Laboratory results published in ChEMBL document CHEMBL3414507, “Design, synthesis, biological evaluation and preliminary mechanism study of novel benzothiazole derivatives bearing indole-based moiety as potent antitumor agents” (Eur J Med Chem, 2015).
Several values for one entry are separate records, joined by “and”; a condition that tells them apart may be missing. Equal values may be shown once.

Legend:
[1] = tested on: MDA-MB-231; assay: Cytotoxicity against human MDA-MB-231 cells after 72 hrs by MTT assay; assay type: functional, cell-based; details: MDA-MB-231, 72 h
In short: (§1)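 MTT assay on HT29, H460, A549 and MDA-MB-231 cells with oncrasin-1 and PAC-1 as positive controls; IC50 from three independent experiments.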

[2] = tested on: HT-29; assay: Cytotoxicity against human HT-29 cells after 72 hrs by MTT assay; assay type: functional, cell-based; in short: as §1
[3] = Cytotoxicity against human H460 cells after 72 hrs by MTT assay; assay type: functional, cell-based; details: NCI-H460, 72 h; in short: as §1
[4] = tested on: A549; assay: Cytotoxicity against human A549 cells after 72 hrs by MTT assay; assay type: functional, cell-based; details: A549, 72 h; in short: as §1
[5] = biological target: T1, Caspase-3 (Homo sapiens) (UniProt P42574); assay: Activation of procaspase-3 (unknown origin) using Ac-DEVD-pNa as substrate at 10 uM after 2 hrs by spectrophotometry
T1 sequence (whole entry): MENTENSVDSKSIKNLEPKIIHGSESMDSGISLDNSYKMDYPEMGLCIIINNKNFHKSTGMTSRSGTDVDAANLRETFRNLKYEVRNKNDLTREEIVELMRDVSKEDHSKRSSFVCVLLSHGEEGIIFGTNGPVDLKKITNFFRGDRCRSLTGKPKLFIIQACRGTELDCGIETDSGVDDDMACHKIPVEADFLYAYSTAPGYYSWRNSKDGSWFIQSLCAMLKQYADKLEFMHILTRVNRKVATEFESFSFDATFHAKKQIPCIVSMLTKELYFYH

[6] = biological target: Vascular endothelial growth factor receptor 2 (Homo sapiens) (UniProt P35968); assay: Inhibition of KDR (unknown origin) at 10 uM after 30 mins by HTRF method
Chain of Vascular endothelial growth factor receptor 2 (Homo sapiens) (P35968 whole entry): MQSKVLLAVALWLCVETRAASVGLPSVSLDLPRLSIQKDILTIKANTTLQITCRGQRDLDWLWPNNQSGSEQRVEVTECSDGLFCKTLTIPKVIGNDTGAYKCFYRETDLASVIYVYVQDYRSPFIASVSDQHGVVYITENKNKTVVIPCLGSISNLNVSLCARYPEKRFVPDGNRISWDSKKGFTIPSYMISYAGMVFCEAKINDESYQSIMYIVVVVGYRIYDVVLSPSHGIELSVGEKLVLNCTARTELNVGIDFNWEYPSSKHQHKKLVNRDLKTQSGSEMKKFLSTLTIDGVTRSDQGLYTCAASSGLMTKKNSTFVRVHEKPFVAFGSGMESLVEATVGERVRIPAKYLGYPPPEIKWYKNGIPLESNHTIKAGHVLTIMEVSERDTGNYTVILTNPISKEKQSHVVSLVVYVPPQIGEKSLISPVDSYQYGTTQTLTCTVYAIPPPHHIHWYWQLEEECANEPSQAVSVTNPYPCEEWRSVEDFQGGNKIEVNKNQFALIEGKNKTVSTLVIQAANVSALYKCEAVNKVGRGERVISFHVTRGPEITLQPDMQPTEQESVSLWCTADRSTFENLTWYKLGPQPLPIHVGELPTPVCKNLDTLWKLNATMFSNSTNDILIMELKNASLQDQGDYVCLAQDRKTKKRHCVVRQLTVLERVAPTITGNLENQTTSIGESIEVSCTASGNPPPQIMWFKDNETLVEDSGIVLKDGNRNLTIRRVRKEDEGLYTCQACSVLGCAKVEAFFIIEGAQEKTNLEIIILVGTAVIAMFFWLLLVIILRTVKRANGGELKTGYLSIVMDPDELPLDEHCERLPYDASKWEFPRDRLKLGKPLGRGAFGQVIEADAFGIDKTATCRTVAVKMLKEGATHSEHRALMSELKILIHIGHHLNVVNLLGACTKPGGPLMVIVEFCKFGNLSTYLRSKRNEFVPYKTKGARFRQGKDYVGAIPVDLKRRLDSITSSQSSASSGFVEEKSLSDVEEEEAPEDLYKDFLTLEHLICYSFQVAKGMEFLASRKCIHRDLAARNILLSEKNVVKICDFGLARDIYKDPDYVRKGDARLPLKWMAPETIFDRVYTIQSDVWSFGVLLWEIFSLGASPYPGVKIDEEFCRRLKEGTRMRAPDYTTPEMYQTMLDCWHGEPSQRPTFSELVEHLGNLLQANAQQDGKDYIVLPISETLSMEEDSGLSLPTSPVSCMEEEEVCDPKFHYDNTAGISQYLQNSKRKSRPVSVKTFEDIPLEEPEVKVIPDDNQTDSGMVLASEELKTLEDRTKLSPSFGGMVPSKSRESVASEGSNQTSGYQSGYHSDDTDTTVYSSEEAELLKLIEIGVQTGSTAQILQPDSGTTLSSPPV

[7] = biological target: Receptor-type tyrosine-protein kinase FLT3 (Homo sapiens) (UniProt P36888); assay: Inhibition of FLT3 (unknown origin) at 10 uM after 30 mins by HTRF method
Chain of Receptor-type tyrosine-protein kinase FLT3 (Homo sapiens) (P36888 whole entry): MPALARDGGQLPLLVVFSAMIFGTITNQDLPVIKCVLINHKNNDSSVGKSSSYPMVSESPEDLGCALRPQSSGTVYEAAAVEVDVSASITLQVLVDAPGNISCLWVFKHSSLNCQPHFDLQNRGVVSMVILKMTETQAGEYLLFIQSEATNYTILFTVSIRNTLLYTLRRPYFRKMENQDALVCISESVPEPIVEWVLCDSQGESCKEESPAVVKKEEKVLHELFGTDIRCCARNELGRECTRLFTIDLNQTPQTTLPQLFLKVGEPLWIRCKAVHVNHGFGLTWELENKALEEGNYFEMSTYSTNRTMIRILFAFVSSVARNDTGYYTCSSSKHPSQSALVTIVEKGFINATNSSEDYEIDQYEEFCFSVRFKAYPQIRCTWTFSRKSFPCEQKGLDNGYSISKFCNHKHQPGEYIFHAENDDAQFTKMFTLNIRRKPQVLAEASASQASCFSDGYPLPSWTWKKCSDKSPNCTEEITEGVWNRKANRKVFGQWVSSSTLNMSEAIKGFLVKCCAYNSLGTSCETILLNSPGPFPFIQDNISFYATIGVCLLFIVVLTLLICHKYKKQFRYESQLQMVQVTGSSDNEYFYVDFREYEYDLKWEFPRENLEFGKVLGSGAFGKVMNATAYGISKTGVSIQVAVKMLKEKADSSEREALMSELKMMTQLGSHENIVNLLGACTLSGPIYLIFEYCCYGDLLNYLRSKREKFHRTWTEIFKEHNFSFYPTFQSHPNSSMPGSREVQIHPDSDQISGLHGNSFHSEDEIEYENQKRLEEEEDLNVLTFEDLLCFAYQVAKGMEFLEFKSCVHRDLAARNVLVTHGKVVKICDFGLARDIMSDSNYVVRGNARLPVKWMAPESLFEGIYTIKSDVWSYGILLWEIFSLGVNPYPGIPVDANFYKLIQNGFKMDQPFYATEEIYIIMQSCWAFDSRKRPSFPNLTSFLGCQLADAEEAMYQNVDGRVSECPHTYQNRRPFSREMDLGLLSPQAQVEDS

[8] = biological target: Platelet-derived growth factor receptor beta (Homo sapiens) (UniProt P09619); assay: Inhibition of PDGFR-beta (unknown origin) at 10 uM after 30 mins by HTRF method
Chain of Platelet-derived growth factor receptor beta (Homo sapiens) (P09619 whole entry): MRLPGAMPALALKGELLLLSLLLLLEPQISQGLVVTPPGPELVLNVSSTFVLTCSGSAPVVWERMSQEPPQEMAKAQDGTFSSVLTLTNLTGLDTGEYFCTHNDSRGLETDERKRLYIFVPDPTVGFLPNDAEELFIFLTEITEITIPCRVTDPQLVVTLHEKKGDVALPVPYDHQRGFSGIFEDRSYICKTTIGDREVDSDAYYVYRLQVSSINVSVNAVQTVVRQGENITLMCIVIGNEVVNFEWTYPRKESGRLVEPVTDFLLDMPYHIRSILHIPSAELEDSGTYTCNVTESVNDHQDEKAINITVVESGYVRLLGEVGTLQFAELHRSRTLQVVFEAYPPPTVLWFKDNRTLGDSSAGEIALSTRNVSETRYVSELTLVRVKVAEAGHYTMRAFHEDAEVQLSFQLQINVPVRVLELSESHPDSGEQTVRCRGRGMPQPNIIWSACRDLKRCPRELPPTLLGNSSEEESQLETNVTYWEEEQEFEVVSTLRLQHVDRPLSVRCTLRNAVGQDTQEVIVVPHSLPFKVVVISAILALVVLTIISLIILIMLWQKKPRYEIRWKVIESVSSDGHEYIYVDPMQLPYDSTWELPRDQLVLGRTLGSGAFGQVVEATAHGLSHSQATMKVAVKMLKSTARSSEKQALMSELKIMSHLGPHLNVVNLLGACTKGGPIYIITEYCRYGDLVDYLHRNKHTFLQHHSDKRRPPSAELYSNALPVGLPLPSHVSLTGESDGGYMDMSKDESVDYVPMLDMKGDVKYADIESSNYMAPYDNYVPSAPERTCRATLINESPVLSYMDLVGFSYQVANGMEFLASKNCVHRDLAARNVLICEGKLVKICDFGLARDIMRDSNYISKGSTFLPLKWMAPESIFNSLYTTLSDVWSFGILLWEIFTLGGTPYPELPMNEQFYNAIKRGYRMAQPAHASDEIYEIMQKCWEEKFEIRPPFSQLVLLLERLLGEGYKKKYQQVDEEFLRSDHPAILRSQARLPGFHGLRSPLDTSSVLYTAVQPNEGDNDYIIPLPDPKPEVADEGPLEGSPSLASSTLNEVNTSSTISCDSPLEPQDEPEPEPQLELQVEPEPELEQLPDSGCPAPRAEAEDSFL

[9] = tested on: HT-29; assay: Cell cycle arrest in human HT-29 cells assessed as accumulation at G0/G1 phase AT 10 uM after 48 hrs by propidium iodide staining-based assay (reference value: 54.11%); assay type: functional
[10] = biological target: Tubulin (Homo sapiens) (UniProt P68371+Q9H4B7+P0DPH7+P68366+Q13509+Q71U36+P04350+Q3ZCM7+P07437+P68363+Q9BQE3+Q6PEY2+Q13885+Q9BVA1+Q9BUF5); assay: Inhibition of tubulin (unknown origin) at 10 uM measured for 20 mins by turbidity method; assay type: protein-complex assay

Activity [5]	inhibition [6]	inhibition [7]	inhibition [8]	inhibition [10]	SMILES	IC50 [1]	IC50 ([2]; ht-29)	IC50 [3]	IC50 [4]	IC50 ([2]; Homo sapiens, HT-29, 72 h)	Activity [9]
–	–	–	–	–	CC1CCN(Cc2ccc3nc(NC(=O)N/N=C/c4cn(Cc5ccc(Cl)cc5Cl)c5ccccc45)sc3c2)CC1	3.14 µM	2.12 µM and 5.62 µM	1.66 µM	3.64 µM	–	–
–	–	–	–	–	CCN(CC)Cc1ccc2nc(NC(=O)N/N=C/c3cn(Cc4ccc(C(C)(C)C)cc4)c4ccccc34)sc2c1	2.12 µM	–	1.67 µM	1.71 µM	–	–
–	–	–	–	–	CCN(CC)Cc1ccc2nc(NC(=O)N/N=C/c3cn(Cc4cccc(Cl)c4)c4ccccc34)sc2c1	2.05 µM	–	0.22 µM	2.41 µM	–	–
–	–	–	–	–	CCN(CC)Cc1ccc2nc(NC(=O)N/N=C/c3cn(Cc4ccc(C)cc4)c4ccccc34)sc2c1	2.01 µM	–	0.32 µM	1.51 µM	–	–
–	–	–	–	–	CC1CCN(Cc2ccc3nc(NC(=O)N/N=C4\C(=O)Nc5ccc(F)cc54)sc3c2)CC1	–	5.39 µM	1.43 µM	3.01 µM	4.1 µM	–
–	–	–	–	–	CCN(CC)Cc1ccc2nc(NC(=O)N/N=C/c3cn(Cc4ccc(Cl)cc4Cl)c4ccccc34)sc2c1	3.28 µM	1.04 µM and 6.06 µM	1.08 µM	1.9 µM	–	–
–	–	–	–	–	CC1CCN(Cc2ccc3nc(NC(=O)N/N=C/c4cn(Cc5ccc(C(C)(C)C)cc5)c5ccccc45)sc3c2)CC1	3.88 µM	1.5 µM and 5.75 µM	3.37 µM	3.71 µM	–	–
–	–	–	–	–	CCN(CC)Cc1ccc2nc(NC(=O)N/N=C/c3cn(Cc4ccc(Cl)cc4)c4ccccc34)sc2c1	2.57 µM	–	0.37 µM	2.94 µM	–	–
–	–	–	–	–	CC1CCN(Cc2ccc3nc(NC(=O)N/N=C/c4cn(Cc5ccc(Cl)cc5)c5ccccc45)sc3c2)CC1	2.85 µM	0.75 µM and 6.43 µM	0.4 µM	2.03 µM	–	–
–	–	–	–	–	Cc1ccc(Cn2cc(/C=N/NC(=O)Nc3nc4ccc(CN(C)C)cc4s3)c3ccccc32)cc1	1.22 µM	–	0.2 µM	1.6 µM	–	–
–	–	–	–	–	CC1CCN(Cc2ccc3nc(NC(=O)N/N=C/c4cn(Cc5ccccc5Cl)c5ccccc45)sc3c2)CC1	1.36 µM	1.57 µM and 5.89 µM	1.08 µM	3.33 µM	–	–
–	–	–	–	–	CN(C)Cc1ccc2nc(NC(=O)N/N=C3\C(=O)Nc4ccc(Cl)cc43)sc2c1	–	2.57 µM and 5.59 µM	1.17 µM	3.18 µM	–	–
–	–	–	–	–	CN(C)Cc1ccc2nc(NC(=O)N/N=C/c3cn(Cc4ccccc4Cl)c4ccccc34)sc2c1	1.18 µM	–	1.6 µM	1.08 µM	–	–
–	–	–	–	–	CN(C)Cc1ccc2nc(NC(=O)N/N=C/c3cn(Cc4ccccc4)c4ccccc34)sc2c1	1.34 µM	–	0.4 µM	2.9 µM	–	–
–	–	–	–	–	CN(C)Cc1ccc2nc(NC(=O)N/N=C/c3cn(Cc4ccc(C(C)(C)C)cc4)c4ccccc34)sc2c1	2.23 µM	–	0.81 µM	1.85 µM	–	–
–	–	–	–	–	O=Cc1cn(Cc2ccc(Cl)cc2)c2ccccc12	26.1 µM	–	0.85 µM	2.48 µM	1.71 µM	–
9.1%	3.7%	34.1%	2.2%	–	CN(C)Cc1ccc2nc(NC(=O)N/N=C3\C(=O)Nc4ccc(F)cc43)sc2c1	–	0.97 µM and 6.01 µM	1.55 µM	2.31 µM	–	–

Activity [5]	inhibition [6]	inhibition [7]	inhibition [8]	inhibition [10]	SMILES	IC50 [1]	IC50 ([2]; ht-29)	IC50 [3]	IC50 [4]	IC50 ([2]; Homo sapiens, HT-29, 72 h)	Activity [9]
–	–	–	–	–	CN(C)Cc1ccc2nc(NC(=O)N/N=C/c3cn(Cc4ccc(Cl)c(Cl)c4)c4ccccc34)sc2c1	1 µM	–	1.36 µM	0.94 µM	–	–
–	–	–	–	–	CCN(CC)Cc1ccc2nc(NC(=O)N/N=C/c3cn(Cc4ccc(Cl)c(Cl)c4)c4ccccc34)sc2c1	4.49 µM	0.63 µM and 6.2 µM	0.61 µM	1.47 µM	–	–
–	–	–	–	–	CCN(CC)Cc1ccc2nc(NC(=O)N/N=C3\C(=O)Nc4ccc(OC(F)(F)F)cc43)sc2c1	–	1.9 µM and 5.72 µM	2.11 µM	1.99 µM	–	–
100%	–	–	–	–	C=CCc1cccc(/C=N/NC(=O)CN2CCN(Cc3ccccc3)CC2)c1O [PAC-1]	3.2 µM	–	1.25 µM	2.51 µM	1.02 µM	–
–	–	–	–	–	Cc1ccc(Cn2cc(/C=N/NC(=O)Nc3nc4ccc(CN5CCC(C)CC5)cc4s3)c3ccccc32)cc1	1.14 µM	1.03 µM and 5.94 µM	0.41 µM	2.18 µM	–	–
–	–	–	–	–	CC1CCN(Cc2ccc3nc(NC(=O)N/N=C/c4c[nH]c5ccccc45)sc3c2)CC1	2.46 µM	15.2 µM and 4.82 µM	4.13 µM	3.58 µM	–	–
–	–	–	–	–	CN(C)Cc1ccc2nc(NC(=O)N/N=C/c3cn(Cc4ccc(Cl)cc4Cl)c4ccccc34)sc2c1	1.41 µM	–	0.95 µM	2 µM	–	–
–	–	–	–	–	CCN(CC)Cc1ccc2nc(NC(=O)N/N=C/c3cn(Cc4ccccc4)c4ccccc34)sc2c1	1.47 µM	–	0.45 µM	3.33 µM	–	–
70.9%	5.9%	4.1%	12.8%	26%	CN(C)Cc1ccc2nc(NC(=O)N/N=C/c3cn(Cc4ccc(Cl)cc4)c4ccccc34)sc2c1	0.88 µM	–	0.29 µM	0.84 µM	–	68.66%
–	–	–	–	–	CN(C)Cc1ccc2nc(NC(=O)N/N=C/c3c[nH]c4ccccc34)sc2c1	1.19 µM	5 µM	2.55 µM	3.3 µM	9.9 µM	–
–	–	–	–	–	CC1CCN(Cc2ccc3nc(NC(=O)N/N=C/c4cn(Cc5cccc(Cl)c5)c5ccccc45)sc3c2)CC1	2.11 µM	0.73 µM and 6.14 µM	0.28 µM	2.81 µM	–	–
–	–	–	–	–	CCN(CC)Cc1ccc2nc(NC(=O)N/N=C/c3c[nH]c4ccccc34)sc2c1	1.9 µM	12.1 µM and 4.92 µM	3.14 µM	3.3 µM	–	–
–	–	–	–	–	CCN(CC)Cc1ccc2nc(NC(=O)N/N=C/c3cn(Cc4ccccc4Cl)c4ccccc34)sc2c1	0.9 µM	–	0.98 µM	1.39 µM	–	–
–	–	–	–	–	CC1CCN(Cc2ccc3nc(NC(=O)N/N=C/c4cn(Cc5ccccc5)c5ccccc45)sc3c2)CC1	2.85 µM	2.05 µM and 5.72 µM	1.91 µM	2.34 µM	–	–
–	–	–	–	–	CCN(CC)Cc1ccc2nc(NC(=O)N/N=C3\C(=O)Nc4ccc(F)cc43)sc2c1	–	1.55 µM and 5.81 µM	1.06 µM	2.01 µM	–	–
48.8%	–	–	–	18%	CN(C)Cc1ccc2nc(NC(=O)N/N=C/c3cn(Cc4cccc(Cl)c4)c4ccccc34)sc2c1	1.14 µM	–	0.42 µM	1.24 µM	–	–
